Peptide text beside a SMILES is read from it.
Biological target: Integrin alpha-IIb/beta-3 (Homo sapiens, UniProt P08514+P05106)
Test: Concentration required to inhibit adenosine diphosphate (ADP) induced aggregation of human platelets by 50% in vitro.
Outline: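 PRP obtained by centrifugation and adjusted to […]. PRP stirred at 1000 rpm and prewarmed 2 min at 37 °C with compound. Submaximal ADP added; light-transmittance aggregometry.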

Sequence of Integrin alpha-IIb/beta-3 (P05106 27-788 limits assumed): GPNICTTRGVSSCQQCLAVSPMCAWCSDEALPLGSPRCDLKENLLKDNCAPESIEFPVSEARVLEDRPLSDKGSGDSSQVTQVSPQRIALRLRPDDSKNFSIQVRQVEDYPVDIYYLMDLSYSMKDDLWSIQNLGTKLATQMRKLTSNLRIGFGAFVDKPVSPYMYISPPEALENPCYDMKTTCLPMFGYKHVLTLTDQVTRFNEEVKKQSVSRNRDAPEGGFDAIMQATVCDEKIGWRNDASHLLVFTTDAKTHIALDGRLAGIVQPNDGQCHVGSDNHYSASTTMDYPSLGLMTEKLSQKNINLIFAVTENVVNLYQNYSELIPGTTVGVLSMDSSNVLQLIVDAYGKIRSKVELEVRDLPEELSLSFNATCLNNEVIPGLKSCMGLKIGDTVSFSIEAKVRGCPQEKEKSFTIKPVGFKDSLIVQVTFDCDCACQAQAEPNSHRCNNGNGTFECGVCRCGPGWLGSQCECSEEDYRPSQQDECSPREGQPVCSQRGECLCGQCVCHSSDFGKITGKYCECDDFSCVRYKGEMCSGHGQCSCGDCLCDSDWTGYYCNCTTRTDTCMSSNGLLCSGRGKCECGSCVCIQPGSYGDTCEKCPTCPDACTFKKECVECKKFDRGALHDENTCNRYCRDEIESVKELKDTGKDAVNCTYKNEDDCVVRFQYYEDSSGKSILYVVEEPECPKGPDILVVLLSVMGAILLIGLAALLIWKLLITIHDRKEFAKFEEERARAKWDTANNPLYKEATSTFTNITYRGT
Sequence of Integrin alpha-IIb/beta-3 (P08514 32-887 limits assumed): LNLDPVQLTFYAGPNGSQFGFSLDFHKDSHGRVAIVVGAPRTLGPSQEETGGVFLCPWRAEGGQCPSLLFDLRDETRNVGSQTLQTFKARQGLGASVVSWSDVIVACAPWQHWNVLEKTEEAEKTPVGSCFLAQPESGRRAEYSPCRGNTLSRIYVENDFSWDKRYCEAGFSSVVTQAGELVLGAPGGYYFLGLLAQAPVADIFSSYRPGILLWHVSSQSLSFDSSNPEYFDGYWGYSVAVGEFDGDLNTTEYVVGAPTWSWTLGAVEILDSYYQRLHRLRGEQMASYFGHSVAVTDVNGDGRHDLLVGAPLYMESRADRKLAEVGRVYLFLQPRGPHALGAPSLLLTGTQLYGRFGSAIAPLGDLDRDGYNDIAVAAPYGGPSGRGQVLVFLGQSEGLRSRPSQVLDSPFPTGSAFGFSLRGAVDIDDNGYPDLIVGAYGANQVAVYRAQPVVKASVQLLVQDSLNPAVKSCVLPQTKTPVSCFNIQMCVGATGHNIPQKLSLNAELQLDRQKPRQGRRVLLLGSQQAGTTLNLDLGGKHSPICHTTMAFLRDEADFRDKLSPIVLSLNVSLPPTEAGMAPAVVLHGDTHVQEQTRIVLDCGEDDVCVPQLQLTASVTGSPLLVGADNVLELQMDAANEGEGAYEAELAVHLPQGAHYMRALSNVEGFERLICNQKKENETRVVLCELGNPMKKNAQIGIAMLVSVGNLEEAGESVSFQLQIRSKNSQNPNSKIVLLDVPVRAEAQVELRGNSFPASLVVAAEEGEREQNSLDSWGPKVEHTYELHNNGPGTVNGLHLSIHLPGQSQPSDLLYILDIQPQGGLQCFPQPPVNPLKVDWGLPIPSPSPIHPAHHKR
Sequence of Integrin alpha-IIb/beta-3 (P08514 891-1039 limits assumed): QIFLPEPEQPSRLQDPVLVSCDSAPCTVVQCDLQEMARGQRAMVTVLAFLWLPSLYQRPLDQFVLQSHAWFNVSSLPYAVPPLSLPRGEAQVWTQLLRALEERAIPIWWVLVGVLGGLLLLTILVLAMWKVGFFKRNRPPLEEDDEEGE

Row | Compound | IC50
1 | N=C(N)c1ccc(C(=O)NCC(=O)N2CCN(CC(=O)O)C(=O)[C@@H]2CCC(=O)O)cc1 [3-{(S)-1-[2-(4-Carbamimidoyl-benzoylamino)-acetyl]-4-carboxymethyl-3-oxo-piperazin-2-yl}-propionic acid] | 52 nM
2 | N=C(N)N1CCC(C(=O)NCC(=O)N2CCN(CC(=O)O)C(=O)[C@@H]2CC(=O)O)CC1 [((S)-1-{2-[(1-Carbamimidoyl-piperidine-4-carbonyl)-amino]-acetyl}-4-carboxymethyl-3-oxo-piperazin-2-yl)-acetic acid] | 800 nM
3 | N=C(N)NCCCCC(=O)NCC(=O)N1CCN(CC(=O)O)C(=O)[C@@H]1CC(=O)O [{(S)-4-Carboxymethyl-1-[2-(5-guanidino-pentanoylamino)-acetyl]-3-oxo-piperazin-2-yl}-acetic acid] | 3600 nM
4 | COC(=O)C[C@@H]1C(=O)N(CC(=O)O)CCN1C(=O)CNC(=O)c1ccc(C(=N)N)cc1 [{(R)-4-[2-(4-Carbamimidoyl-benzoylamino)-acetyl]-3-methoxycarbonylmethyl-2-oxo-piperazin-1-yl}-acetic acid] | 580 nM
5 | N=C(N)c1ccc(C(=O)NCC(=O)N2CCN(CC(N)=O)C(=O)[C@@H]2CC(=O)O)cc1 [{(S)-1-[2-(4-Carbamimidoyl-benzoylamino)-acetyl]-4-carbamoylmethyl-3-oxo-piperazin-2-yl}-acetic acid] | 30000 nM
6 | N=C(N)c1ccc(C(=O)NCC(=O)N2CCN(CCC(=O)O)C(=O)[C@@H]2CC(=O)O)cc1 [3-{(S)-4-[2-(4-Carbamimidoyl-benzoylamino)-acetyl]-3-carboxymethyl-2-oxo-piperazin-1-yl}-propionic acid] | 30000 nM
7 | N=C(N)c1ccc(C(=O)NCC(=O)N2CCN(CC(=O)O)C(=O)[C@@H]2Cc2ccccc2)cc1 [{(S)-3-Benzyl-4-[2-(4-carbamimidoyl-benzoylamino)-acetyl]-2-oxo-piperazin-1-yl}-acetic acid] | 110 nM
8 | N=C(N)c1ccc(CC(=O)NCC(=O)N2CCN(CC(=O)O)C(=O)[C@@H]2CC(=O)O)cc1 [((S)-1-{2-[2-(4-Carbamimidoyl-phenyl)-acetylamino]-acetyl}-4-carboxymethyl-3-oxo-piperazin-2-yl)-acetic acid] | 1200 nM
9 | N=C(N)c1ccc(C(=O)NCC(=O)N2CCN(CC(=O)O)C(=O)C2)cc1 [{4-[2-(4-Carbamimidoyl-benzoylamino)-acetyl]-2-oxo-piperazin-1-yl}-acetic acid] | 94 nM
10 | N=C(N)c1ccc(C(=O)NCC(=O)N2CCN([C@@H](Cc3ccccc3)C(=O)O)C(=O)[C@@H]2CC(=O)O)cc1 [(S)-2-{(S)-4-[2-(4-Carbamimidoyl-benzoylamino)-acetyl]-3-carboxymethyl-2-oxo-piperazin-1-yl}-3-phenyl-propionic acid] | 4100 nM
11 | COC(=O)C[C@H]1C(=O)N(CC(=O)O)CCN1C(=O)CNC(=O)c1ccc(CCN)cc1 [((S)-4-{2-[4-(2-Amino-ethyl)-benzoylamino]-acetyl}-3-methoxycarbonylmethyl-2-oxo-piperazin-1-yl)-acetic acid] | 78 nM
12 | C[C@@H](C(=O)O)N1CCN(C(=O)CNC(=O)c2ccc(C(=N)N)cc2)[C@@H](CC(=O)O)C1=O [(S)-2-{(S)-4-[2-(4-Carbamimidoyl-benzoylamino)-acetyl]-3-carboxymethyl-2-oxo-piperazin-1-yl}-propionic acid] | 1500 nM
13 | NCCc1ccc(C(=O)NCC(=O)N2CCN(CC(=O)O)C(=O)[C@@H]2CC(=O)O)cc1 [((S)-1-{2-[4-(2-Amino-ethyl)-benzoylamino]-acetyl}-4-carboxymethyl-3-oxo-piperazin-2-yl)-acetic acid] | 130 nM
14 | NCCc1ccc(C(=O)NCC(=O)N2CCN(CC(=O)O)C(=O)[C@@H]2CCC(=O)O)cc1 [3-((S)-1-{2-[4-(2-Amino-ethyl)-benzoylamino]-acetyl}-4-carboxymethyl-3-oxo-piperazin-2-yl)-propionic acid] | 110 nM
15 | CN(C)C(N)=Nc1ccc(C(=O)NCC(=O)N2CCN(CC(=O)O)C(=O)[C@@H]2CC(=O)O)cc1 [((S)-4-Carboxymethyl-1-{2-[4-(N',N'-dimethyl-guanidino)-benzoylamino]-acetyl}-3-oxo-piperazin-2-yl)-acetic acid] | 11000 nM
16 | NC(N)=Nc1ccc(C(=O)NCC(=O)N2CCN(CC(=O)O)C(=O)[C@@H]2CC(=O)O)cc1 [{(S)-4-Carboxymethyl-1-[2-(4-guanidino-benzoylamino)-acetyl]-3-oxo-piperazin-2-yl}-acetic acid] | 350 nM
17 | N=C(N)c1cccc(C(=O)NCC(=O)N2CCN(CC(=O)O)C(=O)[C@@H]2CC(=O)O)c1 [{(S)-1-[2-(3-Carbamimidoyl-benzoylamino)-acetyl]-4-carboxymethyl-3-oxo-piperazin-2-yl}-acetic acid] | 13000 nM
18 | N=C(N)NCc1ccc(C(=O)NCC(=O)N2CCN(CC(=O)O)C(=O)[C@@H]2CC(=O)O)cc1 [{(S)-4-Carboxymethyl-1-[2-(4-guanidinomethyl-benzoylamino)-acetyl]-3-oxo-piperazin-2-yl}-acetic acid] | 560 nM
19 | N=C(N)c1ccc(C(=O)NCC(=O)N2CCN(CC(=O)O)C(=O)[C@@H]2CC(N)=O)cc1 [{(S)-4-[2-(4-Carbamimidoyl-benzoylamino)-acetyl]-3-carbamoylmethyl-2-oxo-piperazin-1-yl}-acetic acid] | 740 nM
20 | CN(C)CCc1ccc(C(=O)NCC(=O)N2CCN(CC(=O)O)C(=O)[C@@H]2CCC(=O)O)cc1 [3-((S)-4-Carboxymethyl-1-{2-[4-(2-dimethylamino-ethyl)-benzoylamino]-acetyl}-3-oxo-piperazin-2-yl)-propionic acid] | 2500 nM
21 | N=C(N)c1ccc(C(=O)NCC(=O)N2CCN(CC(=O)O)C(=O)[C@@H]2CC(=O)O)cc1 | 110 nM
22 | NCCCc1ccc(C(=O)NCC(=O)N2CCN(CC(=O)O)C(=O)[C@@H]2CC(=O)O)cc1 [((S)-1-{2-[4-(3-Amino-propyl)-benzoylamino]-acetyl}-4-carboxymethyl-3-oxo-piperazin-2-yl)-acetic acid] | 1030 nM
23 | N=C(N)NCC1CCC(C(=O)NCC(=O)N2CCN(CC(=O)O)C(=O)[C@@H]2CC(=O)O)CC1 (stereo partly drawn) [((S)-4-Carboxymethyl-1-{2-[(4-guanidinomethyl-cyclohexanecarbonyl)-amino]-acetyl}-3-oxo-piperazin-2-yl)-acetic acid] | 1100 nM
24 | COC(=O)CN1CCN(C(=O)CNC(=O)c2ccc(C(=N)N)cc2)[C@@H](CC(=O)O)C1=O [{(S)-1-[2-(4-Carbamimidoyl-benzoylamino)-acetyl]-4-methoxycarbonylmethyl-3-oxo-piperazin-2-yl}-acetic acid] | 2600 nM
25 | NC(N)=NCCC[C@H](N)C(=O)NCC(=O)N[C@@H](CC(=O)O)C(=O)N[C@@H](Cc1ccccc1)C(=O)O [(R)-3-[2-((S)-2-Amino-5-guanidino-pentanoylamino)-acetylamino]-N-((S)-1-carboxy-2-phenyl-ethyl)-succinamic acid] (H-RGDF-OH) | 48000 nM
26 | COC(=O)CC[C@H]1C(=O)N(CC(=O)O)CCN1C(=O)CNC(=O)c1ccc(CCN(C)C)cc1 [3-((S)-4-Carboxymethyl-1-{2-[4-(2-dimethylamino-ethyl)-benzoylamino]-acetyl}-3-oxo-piperazin-2-yl)-propionic acid methyl ester] | 2300 nM
27 | COC(=O)CC[C@H]1C(=O)N(CC(=O)O)CCN1C(=O)CNC(=O)c1ccc(CCN)cc1 [3-((S)-1-{2-[4-(2-Amino-ethyl)-benzoylamino]-acetyl}-4-carboxymethyl-3-oxo-piperazin-2-yl)-propionic acid methyl ester] | 120 nM
28 | NCCc1ccc(C(=O)NCC(=O)N2CCN(CC(=O)O)C(=O)C2)cc1 [(4-{2-[4-(2-Amino-ethyl)-benzoylamino]-acetyl}-2-oxo-piperazin-1-yl)-acetic acid] | 150 nM
29 | COC(=O)CC[C@H]1C(=O)N(CC(=O)O)CCN1C(=O)CNC(=O)c1ccc(C(=N)N)cc1 [3-{(S)-1-[2-(4-Carbamimidoyl-benzoylamino)-acetyl]-4-carboxymethyl-3-oxo-piperazin-2-yl}-propionic acid methyl ester] | 90 nM
